# ChEMBL document CHEMBL1154512, “PA-824 kills nonreplicating Mycobacterium tuberculosis by intracellular NO release” (2008)
# How the values were obtained:
# [1] = system: Mycobacterium tuberculosis; test: Mycobactericidal activity against Mycobacterium tuberculosis H37Rv assessed as minimum anaerobicidal concentration required for 1 log reduction in bacterial numbers after 1 week under hypoxic non replicating condition; assay type: functional
# Procedure, shortened: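 Mtb adapted to hypoxia was exposed to compound for 1 week. MAC taken as the micromolar concentration giving a 1 log drop in bacterial numbers.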
# [2] = biological target: Deazaflavin-dependent nitroreductase (Mycobacterium tuberculosis) (UniProt P9WP15); test: Ratio of Kcat to Km for Mycobacterium tuberculosis Rv3547 expressed in Escherichia coli co-transfected with maltose-binding fusion protein
# Deazaflavin-dependent nitroreductase (Mycobacterium tuberculosis), sequence (P9WP15 whole entry, the tested form may be a part): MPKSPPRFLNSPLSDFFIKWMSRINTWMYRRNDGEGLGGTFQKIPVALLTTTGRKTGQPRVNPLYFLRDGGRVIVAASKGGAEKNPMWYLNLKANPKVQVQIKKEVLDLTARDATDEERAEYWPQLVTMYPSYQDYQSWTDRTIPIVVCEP
# Procedure, shortened: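 Ddn (Rv3547) expressed in E. coli as a maltose-binding protein fusion and purified on amylose resin. Activity followed as time- and enzyme-dependent reoxidation of reduced F420 (F420H2), with the nitroimidazole as substrate. Kinetic values given as kcat/Km (min–1 μM–1).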
# [3] = system: Mycobacterium tuberculosis; test: Bactericidal activity against Mycobacterium tuberculosis H37Rv under aerobic condition by broth dilution method; assay type: functional
# Procedure, shortened: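 MIC taken as the micromolar concentration inhibiting 99% of growth of an Mtb inoculum.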
# [4] = biological target: Deazaflavin-dependent nitroreductase (Mycobacterium tuberculosis) (UniProt P9WP15); test: Binding affinity to Mycobacterium tuberculosis Rv3547 assessed as nitrous acid production by Griess method in presence of cofactor F420H2
# Procedure, shortened: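 Purified Ddn incubated with the nitroimidazole and F420H2. Reduction monitored as nitrite formation, read with Griess reagent.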
Structure (SMILES),Activity [1] [µM],Ratio [2],MIC99 [3] [µM],Activity [4]
O=[N+]([O-])c1cn2c(n1)OC[C@H](OCc1ccc(OC(F)(F)F)cc1)C2,250,0.016,110,
O=[N+]([O-])c1cn2c(n1)NC[C@@H](OCc1ccc(OC(F)(F)F)cc1)C2,130,,0.8,
O=[N+]([O-])c1cn2c(n1)OC[C@@H](OCc1ccc(OC(F)(F)F)cc1)C2 [PRETOMANID],12,0.145,0.8,Dose-dependent effect
O=[N+]([O-])c1cn2c(n1)OC[C@@H](NCc1ccc(OC(F)(F)F)cc1)C2,8,,0.4,
"O=CN1CC(OCc2ccc(OC(F)(F)F)cc2)Cn2cc([N+](=O)[O-])nc21 (single isomer, unassigned)",31,,6.3,
O=[N+]([O-])c1cn2c(n1)SC[C@@H](OCc1ccc(OC(F)(F)F)cc1)C2,25,,1.2,
O=[N+]([O-])c1cn2c(n1)OC[C@@H](NCCCCc1ccc(OC(F)(F)F)cc1)C2,8.1,,0.04,
O=[N+]([O-])c1cn2c(n1)OC[C@@H](NCCc1ccc(OC(F)(F)F)cc1)C2,2,,0.04,
CCCCc1ccc(CN[C@@H]2COc3nc([N+](=O)[O-])cn3C2)cc1,75,,0.78,
O=[N+]([O-])c1cn2c(n1)OC[C@@H](NCc1ccc(OCc3ccc(OC(F)(F)F)cc3)cc1)C2,2.1,,0.16,
O=[N+]([O-])c1cn2c(n1)OC[C@@H](NCCCc1ccc(OC(F)(F)F)cc1)C2,3.1,,0.08,
